According to ChEMBL document CHEMBL1777756, “Discovery of Novel Benzo[a]phenoxazine SSJ-183 as a Drug Candidate for Malaria” (ACS Med Chem Lett, 2010):
pIC50: −log10 of the molar value. The source made the active and inactive calls. The calls are words filed in the database; no cut-off is given here.

Experiments:
Plasmodium berghei [1] = experiment: Antimalarial activity against Plasmodium berghei ANKA expressing green fluorescent protein infected in NMRI mouse assessed as cure rate at 100 mg/kg, po qd administered for 3 consecutive days; assay type: functional
Outline: (§1)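 Oral dosing once a day for three consecutive days to female NMRI mice infected with P. berghei GFP ANKA strain. n = 3 mice per dose, data from 2–3 independent experiments. Parasitemia inhibition read on day 4 postinfection. Mean survival days and the percentage of cured animals were recorded.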

Leishmania donovani [2] = experiment: Antiparasitic activity against Leishmania donovani; assay type: functional, organism-based
Leishmania donovani [3] = experiment: Selectivity ratio of IC50 for Plasmodium falciparum K1 to IC50 for Leishmania donovani; assay type: functional
[4] = test system: Trypanosoma brucei rhodesiense; experiment: Antiparasitic activity against Trypanosoma brucei rhodesiense; assay type: functional, organism-based
Plasmodium berghei [5] = experiment: Antimalarial activity against Plasmodium berghei ANKA infected in NMRI mouse assessed as survival days at 100 mg/kg, po administered as single dose; assay type: functional
Outline: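 Female NMRI mice infected with P. berghei ANKA received a single oral dose of 100 mg/kg. Three independent experiments were run with 3 mice each. Mean survival days were averaged across the experiments.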

Trypanosoma cruzi [6] = experiment: Antiparasitic activity against Trypanosoma cruzi; assay type: functional, organism-based
Trypanosoma cruzi [7] = experiment: Selectivity ratio of IC50 for Plasmodium falciparum K1 to IC50 for Trypanosoma cruzi; assay type: functional
Plasmodium berghei [8] = experiment: Antimalarial activity against Plasmodium berghei ANKA expressing green fluorescent protein infected in NMRI mouse assessed as growth inhibition at 100 mg/kg, po qd administered for 3 consecutive days measured on day 4 post parasitic infection; assay type: functional; conditions: 96 h, read-out: GI; outline: as §1
Plasmodium berghei [9] = experiment: Antimalarial activity against Plasmodium berghei ANKA expressing green fluorescent protein infected in NMRI mouse assessed as cure rate at 30 mg/kg, po qd administered for 3 consecutive days; assay type: functional; outline: as §1
[10] = Toxicity in rat at 1000 mg/kg by micronucleus test; assay type: organism-based; parameters: dose 1000 mg/kg; conditions: in vivo
Outline: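 In vivo micronucleus test in rats dosed at 1000 mg/kg × 2.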

Plasmodium berghei [11] = experiment: Antimalarial activity against Plasmodium berghei ANKA expressing green fluorescent protein infected in NMRI mouse assessed as growth inhibition at 10 mg/kg, po qd administered for 3 consecutive days measured on day 4 post parasitic infection; assay type: functional; conditions: 96 h, read-out: GI; outline: as §1
[12] = target: D(3) dopamine receptor (Homo sapiens) (UniProt P35462); experiment: Inhibition of human recombinant D3 receptor at 1 uM
D(3) dopamine receptor (Homo sapiens), sequence (P35462 whole entry): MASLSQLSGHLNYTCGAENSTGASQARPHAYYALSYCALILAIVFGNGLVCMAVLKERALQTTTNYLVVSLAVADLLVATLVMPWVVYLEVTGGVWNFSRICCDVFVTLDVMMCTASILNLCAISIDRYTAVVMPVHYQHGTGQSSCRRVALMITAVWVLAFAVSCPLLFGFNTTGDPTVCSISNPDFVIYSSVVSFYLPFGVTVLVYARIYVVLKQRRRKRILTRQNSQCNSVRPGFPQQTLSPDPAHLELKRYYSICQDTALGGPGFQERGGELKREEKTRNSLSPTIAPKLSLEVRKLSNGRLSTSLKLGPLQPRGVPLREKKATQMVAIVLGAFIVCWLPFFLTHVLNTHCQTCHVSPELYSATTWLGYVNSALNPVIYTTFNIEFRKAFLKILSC
Outline: (§2)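 Binding assays were run against a panel of 80 receptors at 1 μM compound. Percent inhibition was read for human recombinant receptors.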

Plasmodium berghei [13] = experiment: Antimalarial activity against Plasmodium berghei NK-65 infected in ICR mouse assessed as survival days at 100 mg/kg, po administered as single dose (reference value: 6 days); assay type: functional
Outline: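 Female ICR mice infected with P. berghei NK-65 received a single oral dose of 100 mg/kg on day 1. The compound was given as a suspension in 5% glucose/10% ethanol or in 7% Tween 80/3% ethanol. Parasitemia was read on day 4 as percent reduction relative to untreated controls, and mean survival days were recorded.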

Plasmodium berghei [14] = experiment: Antimalarial activity against Plasmodium berghei str. ANKA infected in mouse assessed as cure rate at 100 mg/kg, po administered as three daily dose; assay type: functional, organism-based; parameters: dose 100 mg/kg; outline: as §1
[15] = Toxicity in S9 fraction at 1000 uM by chromosomal aberration test; assay type: subcellular; conditions: s9, 1000 µM
Outline: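 Chromosome aberration test at 1000 μM, run both without and with S9 metabolic activation.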

Blood = experiment: Cytotoxicity in G6PD-deficient human blood assessed as hemolysis; assay type: tissue-based
[16] = Toxicity in S9 fraction at 2 uM by micronucleus test; assay type: subcellular; conditions: s9, 2 µM
Outline: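 In vitro micronucleus test at 2.0 μM, run both without and with S9.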

Plasmodium falciparum = experiment: Antimalarial activity against chloroquine and pyrimethamine resistant Plasmodium falciparum K1; assay type: functional, organism-based
Outline: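 IC50 was determined in vitro against the chloroquine- and pyrimethamine-resistant P. falciparum K1 strain. Values are the mean of two independent assays.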

[17] = Biodistribution in mouse urine at 100 mg/kg, po administered as single dose; assay type: ADME, organism-based; parameters: dose 100 mg/kg, route oral; conditions: in vivo
Outline: (§3)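 Mice received a single oral dose of 100 mg/kg. Urine, eyes and organs were then checked by eye for the purple/blue colour of the compound formulation.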

Plasmodium berghei [18] = experiment: Antimalarial activity against Plasmodium berghei ANKA expressing green fluorescent protein infected in NMRI mouse assessed as survival days at 10 mg/kg, po qd administered for 3 consecutive days; assay type: functional
Outline: (§4)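 Female NMRI mice infected with GFP-expressing P. berghei ANKA were dosed orally once daily for three consecutive days, 3 mice per dose level, in 2 to 3 independent experiments. Parasitemia was read on day 4 post-infection, and mean survival days were recorded along with the percentage of cured animals.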

L6 = experiment: Cytotoxicity against rat L6 cells; assay type: cell-based
Outline: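 Cytotoxicity was tested against L-6 rat myoblasts, with IC50 determined. Values are the mean of two independent assays.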

Plasmodium berghei [19] = experiment: Antimalarial activity against Plasmodium berghei ANKA expressing green fluorescent protein infected in NMRI mouse assessed as growth inhibition at 30 mg/kg, po qd administered for 3 consecutive days measured on day 4 post parasitic infection; assay type: functional; conditions: 96 h, read-out: GI; outline: as §1
Plasmodium berghei [20] = experiment: Antimalarial activity against Plasmodium berghei NK-65 infected in ICR mouse assessed as inhibition of parasitemia at 100 mg/kg, po administered as single dose on day 1 measured on day 4; assay type: functional
Outline: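 Compound was formulated at 100 mg/kg in 5% glucose/10% ethanol or in 7% Tween 80/3% ethanol. The suspension was given as a single oral dose on day 1 to female ICR mice infected with P. berghei NK-65. Parasitemia was determined on day 4 after infection. Treated-group mean is expressed as percent difference from the control-group mean.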

Plasmodium berghei [21] = experiment: Antimalarial activity against Plasmodium berghei ANKA infected in NMRI mouse at 100 mg/kg, po administered as single dose; assay type: functional
Outline: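 Female NMRI mice infected with P. berghei ANKA strain were given a single oral dose of 100 mg/kg. Three independent experiments were run with n = 3 mice per experiment. Inhibition of parasitemia and mean survival days are averaged across the experiments.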

Mus musculus [22] = experiment: Toxicity in NMRI mouse infected with Plasmodium berghei ANKA expressing green fluorescent protein assessed as lethality at 2000 mg/kg, po qd administered for 3 consecutive days; assay type: organism-based; parameters: dose 2000 mg/kg, route oral; conditions: in vivo
Plasmodium berghei [23] = experiment: Antimalarial activity against Plasmodium berghei ANKA expressing green fluorescent protein infected in NMRI mouse assessed as survival days at 30 mg/kg, po qd administered for 3 consecutive days; assay type: functional; outline: as §4
[24] = Selectivity ratio of IC50 for Plasmodium falciparum K1 to IC50 for Trypanosoma brucei rhodesiense; assay type: functional
[25] = Oral bioavailability in Sprague-Dawley rat; assay type: ADME, organism-based; conditions: in vivo
Outline: (§5)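 Male Sprague–Dawley rats received 2.8 mg/kg intravenously or 21.5 mg/kg orally, and the plasma concentration–time profile was followed. Oral bioavailability and terminal half-life after iv dosing were derived.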

[26] = Selectivity index, ratio of IC50 for rat L6 cells to IC50 for Plasmodium falciparum K1; assay type: toxicity, cell-based; conditions: read-out: Ratio IC50
Outline: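 Selectivity index is IC50 against L-6 cells divided by IC50 against chloroquine/pyrimethamine-resistant P. falciparum K1. Each IC50 is the mean of two independent assays.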

Plasmodium berghei [27] = experiment: Antimalarial activity against Plasmodium berghei ANKA expressing green fluorescent protein infected in NMRI mouse assessed as survival days at 100 mg/kg, po qd administered for 3 consecutive days; assay type: functional; outline: as §4
[28] = Terminal-half life in iv dosed Sprague-Dawley rat; assay type: ADME, organism-based; conditions: in vivo, read-out: beta t1/2 (converted); outline: as §5
Mus musculus [29] = experiment: Biodistribution in mouse eyes at 100 mg/kg, po administered as single dose; assay type: ADME, organism-based, Eye; parameters: dose 100 mg/kg, route oral; conditions: in vivo; outline: as §3
[30] = target: T1, Adenosine receptor A3 (Homo sapiens) (UniProt P0DMS8); experiment: Inhibition of human recombinant A3 receptor at 1 uM; outline: as §2
T1 sequence (whole entry): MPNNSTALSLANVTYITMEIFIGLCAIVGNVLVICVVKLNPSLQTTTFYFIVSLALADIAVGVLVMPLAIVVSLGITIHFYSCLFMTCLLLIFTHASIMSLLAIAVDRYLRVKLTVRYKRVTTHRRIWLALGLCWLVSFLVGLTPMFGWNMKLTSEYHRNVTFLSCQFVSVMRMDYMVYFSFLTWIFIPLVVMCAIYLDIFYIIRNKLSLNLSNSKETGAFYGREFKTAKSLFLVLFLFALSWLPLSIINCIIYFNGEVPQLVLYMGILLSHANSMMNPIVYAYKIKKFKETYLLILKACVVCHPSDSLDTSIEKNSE

Mus musculus [31] = experiment: Phototoxicity against mouse at 300 mg/kg, po; assay type: organism-based; parameters: dose 300 mg/kg, route oral; conditions: in vivo
Outline: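 Mice dosed orally at 300 mg/kg were assessed for phototoxicity.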

## CCN(CC)c1ccc2nc3c4ccccc4/c(=N\c4ccncc4)cc-3oc2c1
Plasmodium berghei [1]
  Activity: 100%
Leishmania donovani [2]
  pIC50: 5.19
Leishmania donovani [3]
  Ratio IC50: > 1000
[4]
  pIC50: 4.44
Plasmodium berghei [5]
  MSD: 16 days
Trypanosoma cruzi [6]
  pIC50: 4.95
Trypanosoma cruzi [7]
  Ratio IC50: > 1000
Plasmodium berghei [8]
  inhibition in vivo at 100 mg/kg: > 99.9%
Plasmodium berghei [9]
  Activity: 78%
[10]
  Activity: Non-toxic
Plasmodium berghei [11]
  inhibition in vivo at 10 mg/kg: 26%
[12]
  inhibition: 80%
Plasmodium berghei [13]
  MSD: 14.6 days
Plasmodium berghei [14]
  Activity: Active
[15]
  Activity: Non-toxic
Blood
  Activity: Non-toxic
[16]
  Activity: Non-toxic
Plasmodium falciparum
  pIC50: 8.12
[17]
  Drug uptake: Not Active
Plasmodium berghei [18]
  MSD: 4 days
L6
  pIC50: 4.25
Plasmodium berghei [19]
  inhibition in vivo at 30 mg/kg: 99%
Plasmodium berghei [20]
  inhibition in vivo at 100 mg/kg: > 99.9%
Plasmodium berghei [21]
  inhibition in vivo at 100 mg/kg: 99%
Mus musculus [22]
  Activity: Non-toxic
Plasmodium berghei [23]
  MSD: 27.2 days
[24]
  Ratio IC50: > 1000
[25]
  bioavailability: 30%
[26]
  selectivity ratio: 7330
Plasmodium berghei [27]
  MSD: >30 days
[28]
  half-life: 5.5 h
Mus musculus [29]
  Drug uptake: Not Active
[30]
  inhibition: 80%
Mus musculus [31]
  Activity: Non-toxic
